Active and inactive are the calls of the source. The calls are words filed in the database; no cut-off is given here.
Tested on: Trichophyton mentagrophytes
Test: Antifungal activity against Trichophyton mentagrophytes IBT 2724 after 7 days by micro broth dilution method
Type: functional, organism-based
Conditions: IBT 2724, 168 h
Outline: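 T. mentagrophytes IBT2724 was tested by broth microdilution using an 8-fold dilution series of 10 concentrations from 50 μM down to 0.4 μM, with 1% DMSO. The inoculum was prepared per CLSI M38-A2, adjusted to OD530 0.90–1.5 and diluted 50-fold in RPMI/MOPS at pH 7.00. Plates ran 7 days at 37 °C with an OD read-out. IC50 came from a variable-slope sigmoidal fit.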

| SMILES | IC50 [nM] |
| --- | --- |
| COc1cc(OC)c2c(c1Cl)O[C@]1(C2=O)C(OCc2ccc(C)cc2)=CC(=O)C[C@H]1C | 240 |
| COc1cccc(COC2=CC(=O)C[C@@H](C)[C@]23Oc2c(Cl)c(OC)cc(OC)c2C3=O)c1 | 140 |
| COc1cc(OC)c2c(c1Cl)O[C@]1(C2=O)C(OCc2ccc(C(F)(F)F)cc2)=CC(=O)C[C@H]1C | 150 |
| COc1cc(OC)c2c(c1Cl)O[C@]1(C2=O)C(OCC2CC2)=CC(=O)C[C@H]1C | 60 |
| COc1cc(OC)c2c(c1Cl)O[C@]1(C2=O)C(OCc2ccccc2)=C(I)C(=O)C[C@H]1C | 1100 |
| COc1cc(OC)c2c(c1Cl)O[C@@]1(C2=O)[C@H](C)C[C@H](O)C[C@@H]1OC | 3000 |
| CCOc1cc(OC)c2c(c1Cl)O[C@]1(C2=O)C(OC)=CC(=O)C[C@H]1C | 62 |
| COc1cc(OC)c2c(c1Cl)O[C@]1(C2=O)C(OCc2ccc(F)cc2)=CC(=O)C[C@H]1C | 41 |
| COc1cc(OC)c2c(c1Cl)O[C@]1(C2=O)C(SCc2ccccc2)=CC(=O)C[C@H]1C | 58 |

Results, then the compound that gave them:

| IC50 [nM] | SMILES |
| --- | --- |
| 1300 | COc1cc(OC)c2c(c1Cl)O[C@]1(C2=O)C(OCc2ccccn2)=CC(=O)C[C@H]1C |
| 350 | COc1cc(OC)c2c(c1Cl)O[C@]1(C2=O)C(OCc2cccnc2)=CC(=O)C[C@H]1C |
| 290 | CCOc1cc(OC)c(Cl)c2c1C(=O)[C@@]1(O2)C(OC)=CC(=O)C[C@H]1C |
| 110 | COc1cc(OC)c2c(c1Cl)O[C@]1(C2=O)C(OC(C)C)=CC(=O)C[C@H]1C |
| 260 | COc1cc(OC)c2c(c1Cl)O[C@]1(C2=O)C(OCc2ccccc2)=CC(=O)C[C@H]1C |
| 700 | COc1ccccc1COC1=CC(=O)C[C@@H](C)[C@]12Oc1c(Cl)c(OC)cc(OC)c1C2=O |
| 250 | COc1cc(OC)c2c(c1Cl)O[C@]1(C2=O)C(OCc2cccc3ccccc23)=CC(=O)C[C@H]1C |
| 1700 | COc1cc(OC)c2c(c1Cl)O[C@]1(C2=O)C(OCc2ccc(CO)cc2)=CC(=O)C[C@H]1C |
| 230 | CCCOC1=C(I)C(=O)C[C@@H](C)[C@]12Oc1c(Cl)c(OC)cc(OC)c1C2=O |
| 250 | CCOC1=CC(=O)C[C@@H](C)[C@]12Oc1c(Cl)c(OC)cc(OC)c1C2=O |
| 170 | CCCCCOc1cc(OC)c(Cl)c2c1C(=O)[C@@]1(O2)C(OC)=CC(=O)C[C@H]1C |
| 1600 | COc1cc(OC)c2c(c1Cl)O[C@]1(C2=O)C(Oc2ccccc2)=CC(=O)C[C@H]1C |

Tested on: Trichophyton rubrum
Test: Antifungal activity against Trichophyton rubrum IBT 29284 after 7 days by micro broth dilution method
Type: functional, organism-based
Conditions: IBT 29284, 168 h
Outline: (§1)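 T. rubrum IBT29284 was tested by broth microdilution using a 4-fold dilution series of 10 concentrations from 50 μM down to 0.2 μM, with 1% DMSO. The inoculum followed CLSI M38-A2, set to OD530 0.90–1.5 and diluted 50-fold in RPMI/MOPS at pH 7.00. Incubation was 7 days at 37 °C, read by OD. IC50 came from a variable-slope sigmoidal fit.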

| SMILES | IC50 [nM] |
| --- | --- |
| COc1cc(OC)c2c(c1Cl)O[C@]1(C2=O)C(OCc2ccc(C)cc2)=CC(=O)C[C@H]1C | 1000 |
| COc1cccc(COC2=CC(=O)C[C@@H](C)[C@]23Oc2c(Cl)c(OC)cc(OC)c2C3=O)c1 | 960 |
| COc1cc(OC)c2c(c1Cl)O[C@]1(C2=O)C(OCc2ccc(C(F)(F)F)cc2)=CC(=O)C[C@H]1C | 1500 |
| COc1cc(OC)c2c(c1Cl)O[C@]1(C2=O)C(OCC2CC2)=CC(=O)C[C@H]1C | 1500 |
| CCOc1cc(OC)c2c(c1Cl)O[C@]1(C2=O)C(OC)=CC(=O)C[C@H]1C | 1300 |
| COc1cc(OC)c2c(c1Cl)O[C@]1(C2=O)C(OCc2ccc(F)cc2)=CC(=O)C[C@H]1C | 830 |
| COc1cc(OC)c2c(c1Cl)O[C@]1(C2=O)C(SCc2ccccc2)=CC(=O)C[C@H]1C | 1300 |

The next lines start with the values.

| IC50 [nM] | SMILES |
| --- | --- |
| 2000 | CCOc1cc(OC)c(Cl)c2c1C(=O)[C@@]1(O2)C(OC)=CC(=O)C[C@H]1C |
| 3100 | COc1cc(OC)c2c(c1Cl)O[C@]1(C2=O)C(OC(C)C)=CC(=O)C[C@H]1C |
| 1100 | COc1cc(OC)c2c(c1Cl)O[C@]1(C2=O)C(OCc2ccccc2)=CC(=O)C[C@H]1C |
| 2600 | COc1cc(OC)c2c(c1Cl)O[C@]1(C2=O)C(OCc2cccc3ccccc23)=CC(=O)C[C@H]1C |
| 1600 | CCCOC1=C(I)C(=O)C[C@@H](C)[C@]12Oc1c(Cl)c(OC)cc(OC)c1C2=O |
| 690 | CCOC1=CC(=O)C[C@@H](C)[C@]12Oc1c(Cl)c(OC)cc(OC)c1C2=O |
| 6100 | COc1cc(OC)c2c(c1Cl)O[C@]1(C2=O)C(Oc2ccccc2)=CC(=O)C[C@H]1C |

Tested on: MDA-MB-231
Test: Cytotoxicity against human MDA-MB-231 cells assessed as cell viability after 48 hrs by MTT assay
Type: functional, cell-based
Conditions: MDA-MB-231, 48 h
Outline: (§2)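 MDA-MB-231 cells were grown in L-15 with 10% FCS at 37 °C and seeded at (2-3) × 10^4 per well. Exposure was 24 and/or 48 h, then MTT for at least 4 h, with absorbance read at 570/630 nm. Each condition had at least 3 replicates, reported as mean ± SD of a representative experiment repeated at least three times.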

| SMILES | IC50 [nM] |
| --- | --- |
| COc1cc(OC)c2c(c1Cl)O[C@]1(C2=O)C(OCc2ccc(C)cc2)=CC(=O)C[C@H]1C | 1800 |
| COc1cc(OC)c2c(c1Cl)O[C@]1(C2=O)C(OCc2ccccn2)=CC(=O)C[C@H]1C | 32000 |
| COc1cc(OC)c2c(c1Cl)O[C@]1(C2=O)C(OCc2cccnc2)=CC(=O)C[C@H]1C | 10000 |
| COc1cc(OC)c2c(c1Cl)O[C@]1(C2=O)C(OC(C)C)=CC(=O)C[C@H]1C | 11000 |
| COc1cc(OC)c2c(c1Cl)O[C@]1(C2=O)C(OCc2ccccc2)=CC(=O)C[C@H]1C | 2100 |
| COc1ccccc1COC1=CC(=O)C[C@@H](C)[C@]12Oc1c(Cl)c(OC)cc(OC)c1C2=O | 11000 |
| COc1cc(OC)c2c(c1Cl)O[C@]1(C2=O)C(OCc2cccc3ccccc23)=CC(=O)C[C@H]1C | 13000 |
| COc1cccc(COC2=CC(=O)C[C@@H](C)[C@]23Oc2c(Cl)c(OC)cc(OC)c2C3=O)c1 | 8100 |
| COc1cc(OC)c2c(c1Cl)O[C@]1(C2=O)C(OCc2ccc(C(F)(F)F)cc2)=CC(=O)C[C@H]1C | 7000 |
| COc1cc(OC)c2c(c1Cl)O[C@]1(C2=O)C(OCC2CC2)=CC(=O)C[C@H]1C | 9400 |
| COc1cc(OC)c2c(c1Cl)O[C@]1(C2=O)C(OCc2ccc(CO)cc2)=CC(=O)C[C@H]1C | 2800 |
| CCCOC1=C(I)C(=O)C[C@@H](C)[C@]12Oc1c(Cl)c(OC)cc(OC)c1C2=O | 8000 |
| CCOC1=CC(=O)C[C@@H](C)[C@]12Oc1c(Cl)c(OC)cc(OC)c1C2=O | 13000 |
| CCOc1cc(OC)c2c(c1Cl)O[C@]1(C2=O)C(OC)=CC(=O)C[C@H]1C | 36000 |
| COc1cc(OC)c2c(c1Cl)O[C@]1(C2=O)C(OCc2ccc(F)cc2)=CC(=O)C[C@H]1C | 6500 |
| COc1cc(OC)c2c(c1Cl)O[C@]1(C2=O)C(SCc2ccccc2)=CC(=O)C[C@H]1C | 4700 |
| COc1cc(OC)c2c(c1Cl)O[C@]1(C2=O)C(Oc2ccccc2)=CC(=O)C[C@H]1C | 7200 |

Tested on: Trichophyton rubrum
Test: Antifungal activity against Trichophyton rubrum IBT 29284 at 50 uM after 7 days by micro broth dilution method
Type: functional
Conditions: not given
Outline: as §1

| SMILES | inhibition |
| --- | --- |
| COc1cc(OC)c2c(c1Cl)O[C@]1(C2=O)C(OCc2ccccc2)=C(I)C(=O)C[C@H]1C | inactive |

Same assay, conditions: IBT 29284, 168 h

| SMILES | inhibition at 50 µM [%] |
| --- | --- |
| COc1cc(OC)c2c(c1Cl)O[C@]1(C2=O)C(OCc2ccccn2)=CC(=O)C[C@H]1C | < 50 |
| COc1cc(OC)c2c(c1Cl)O[C@]1(C2=O)C(OCc2cccnc2)=CC(=O)C[C@H]1C | < 50 |
| COc1ccccc1COC1=CC(=O)C[C@@H](C)[C@]12Oc1c(Cl)c(OC)cc(OC)c1C2=O | < 50 |
| COc1cc(OC)c2c(c1Cl)O[C@]1(C2=O)C(OCc2ccc(CO)cc2)=CC(=O)C[C@H]1C | < 50 |
| CCCCCOc1cc(OC)c(Cl)c2c1C(=O)[C@@]1(O2)C(OC)=CC(=O)C[C@H]1C | < 50 |
| COc1cc(OC)c2c(c1Cl)O[C@@]1(C2=O)[C@H](C)C[C@H](O)C[C@@H]1OC | < 50 |

Tested on: MDA-MB-231
Test: Cytotoxicity against human MDA-MB-231 cells assessed as cell viability at 50 uM after 48 hrs by MTT assay
Type: functional
Conditions: not given
Outline: as §2

| SMILES | inhibition |
| --- | --- |
| CCOc1cc(OC)c(Cl)c2c1C(=O)[C@@]1(O2)C(OC)=CC(=O)C[C@H]1C | inactive |
| COc1cc(OC)c2c(c1Cl)O[C@@]1(C2=O)[C@H](C)C[C@H](O)C[C@@H]1OC | inactive |

Same assay, conditions: MDA-MB-231, 48 h

| SMILES | inhibition at 50 µM [%] |
| --- | --- |
| COc1cc(OC)c2c(c1Cl)O[C@]1(C2=O)C(OCc2ccccc2)=C(I)C(=O)C[C@H]1C | < 50 |
| CCCCCOc1cc(OC)c(Cl)c2c1C(=O)[C@@]1(O2)C(OC)=CC(=O)C[C@H]1C | < 50 |
